This is an account of results in ChEMBL document CHEMBL1177681, “Hybrid diarylbenzopyrimidine non-nucleoside reverse transcriptase inhibitors as promising new leads for improved anti-HIV-1 chemotherapy” (Bioorg Med Chem, 2010).

For series [1], the system named is Human immunodeficiency virus 1. Nature of the series: Antiviral activity against wild type HIV1 3B infected in human MT4 cells assessed as protection against virus-induced cytopathogenicity after 4 days by MTT assay. In kind it is functional, organism-based. The following applies: Human immunodeficiency virus 1, 3B, MT4, 96 h. The essentials:
(§1)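 MT-4 cells at 1 × 10⁵ cells/mL infected at multiplicity of infection 0.02, then immediately plated onto serial dilutions of compound (DMSO stocks of 50 mM or higher). After 4 days at 37 °C, viable cells counted by MTT. […] Virus stocks titrated in MT-4 cells as CCID50.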

Series [2] relates to Human immunodeficiency virus 2. The series can be described thus: Antiviral activity against wild type HIV2 ROD infected in human MT4 cells assessed as protection against virus-induced cytopathogenicity after 4 days by MTT assay. Type of series: functional, organism-based. The following applies: Human immunodeficiency virus 2, ISOLATE ROD, MT4, 96 h. The method in brief:
as §1

For series [3], the system named is Human immunodeficiency virus 1. The series can be described thus: Antiviral activity against HIV1 with reverse transcriptase K103N, Y181C mutant infected in human MT4 cells assessed as protection against virus-induced cytopathogenicity after 4 days by MTT assay. Type of series: functional, organism-based. The conditions noted are these: Human immunodeficiency virus 1, MT4, 96 h. The method in brief:
(§2)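 MT-4 cells at 1 × 10⁵ cells/mL were infected with the mutant HIV-1 at a multiplicity of infection of 0.02. Virus stocks were titred in MT-4 cells as CCID₅₀. Cells were plated at once onto serial compound dilutions, with DMSO stocks at 50 mM or higher. After 4 days at 37 °C, viable cells were counted by MTT. EC₅₀ is the concentration giving 50% protection from viral cytopathicity.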

The nature of series [4]: Cytotoxicity against human MT4 cells after 4 days by MTT assay. Type of series: cell-based. The essentials: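 Uninfected MT-4 cells were run in parallel with the antiviral plates and exposed to serial compound dilutions (DMSO stocks of 50 mM or higher) for 4 days at 37 °C. Viability was read by MTT.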
Series [5] can be described thus: Selectivity index, CC50 for human MT4 cells to EC50 for wild type HIV1 3B. Type of series: toxicity, cell-based. The following applies: read-out: Ratio CC50/EC50. The method in brief:
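Selectivity index is calculated as CC50 in uninfected MT-4 cells divided by EC50 against HIV-1 IIIB. Both come from parallel 4-day MTT readings at 37 °C, with infection at multiplicity of infection 0.02.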

The test system of series [6] is Human immunodeficiency virus 1. The series can be described thus: Antiviral activity against wild type HIV1 LAI infected in human MT4 cells assessed as protection against virus-induced cytopathogenicity after 4 days by MTT assay. In kind it is functional, organism-based. The following applies: Human immunodeficiency virus 1, LAI, MT4, 96 h.
The subject of series [7] is Human immunodeficiency virus 1. Nature of the series: Antiviral activity against HIV1 with reverse transcriptase E138K mutant infected in human MT4 cells assessed as protection against virus-induced cytopathogenicity after 4 days by MTT assay. The conditions noted are these: Human immunodeficiency virus 1, MT4, 96 h. Type of series: functional, organism-based. The method in brief:
as §2

For series [8], the system named is Human immunodeficiency virus 1. Nature of the series: Antiviral activity against HIV1 with reverse transcriptase L100I mutant infected in human MT4 cells assessed as protection against virus-induced cytopathogenicity after 4 days by MTT assay. Type of series: functional, organism-based. The following applies: Human immunodeficiency virus 1, MT4, 96 h. The method in brief:
as §2

The test system of series [9] is Human immunodeficiency virus 1. Nature of the series: Antiviral activity against HIV1 with reverse transcriptase K103N mutant infected in human MT4 cells assessed as protection against virus-induced cytopathogenicity after 4 days by MTT assay. The conditions noted are these: Human immunodeficiency virus 1, MT4, 96 h. Type of series: functional, organism-based.
Series [10] concerns Human immunodeficiency virus 1. Nature of the series: Antiviral activity against HIV1 with reverse transcriptase Y181C mutant infected in human MT4 cells assessed as protection against virus-induced cytopathogenicity after 4 days by MTT assay. Type of series: functional, organism-based. The conditions noted are these: Human immunodeficiency virus 1, MT4, 96 h. The method in brief: as §2

The test system of series [11] is Human immunodeficiency virus 1. Nature of the series: Antiviral activity against HIV1 with reverse transcriptase Y188L mutant infected in human MT4 cells assessed as protection against virus-induced cytopathogenicity after 4 days by MTT assay. Type of series: functional, organism-based. The following applies: Human immunodeficiency virus 1, MT4, 96 h. The essentials:
as §2

For series [12], the system named is Human immunodeficiency virus 1. Nature of the series: Antiviral activity against HIV1 with reverse transcriptase F227L, V106A mutant infected in human MT4 cells assessed as protection against virus-induced cytopathogenicity after 4 days by MTT assay. The conditions noted are these: Human immunodeficiency virus 1, MT4, 96 h. In kind it is functional, organism-based. The method in brief:
as §2

In series [13] the test system is Human immunodeficiency virus 1. Nature of the series: Ratio of compound EC50 to nevirapine EC50 for wild type HIV1 3B. In kind it is functional.
In series [14] the test system is Human immunodeficiency virus 1. The series can be described thus: Ratio of compound EC50 to delavirdine EC50 for wild type HIV1 3B. In kind it is functional.
Series [15] relates to Human immunodeficiency virus 1. The series can be described thus: Ratio of compound EC50 to efavirenz EC50 for HIV1 with reverse transcriptase Y188L mutant. In kind it is functional.

As to `Cc1cc(C#N)cc(C)c1Oc1nc(Nc2ccc(C#N)cc2)nc2ccccc12`, the concentration giving a half-maximal response (EC50) in series [1] amounted to 1.8 nM; in [2], 32000 nM; in [3], 60 nM; in series [6] it was 2.3 nM; in [7], 11 nM; in [8], 18 nM. The EC50 is at most 3.6 nM in series [9], 31 nM in series [10], 36 nM in series [11] and 107 nM in [12]. Besides, the CC50 at 96 h in series [4] worked out at 203000 nM. For the same molecule, the selectivity ratio in series [5] was 112000. The Ratio in series [13] was 731; in series [14], 266; in series [15], 6.
With `COc1cc(C#N)cc(Cl)c1Oc1nc(Nc2ccc(C#N)cc2)nc2ccccc12`, the EC50 in series [1] was 4.7 nM; in series [2] it was above 219000 nM; in series [3], 160 nM; in series [6] it was 5.4 nM; in [7] it was 12 nM; in series [8] it was 110 nM. For the same molecule, the EC50 is at most 5.4 nM in [9], 49 nM in series [10], 280 nM in [11] and 467 nM in [12]. The CC50 at 96 h in [4] amounted to 220000 nM. In addition, in series [5], the selectivity ratio is 46900.
